Results taken from ChEMBL document CHEMBL5036308, “Chiral Alkyl Groups at Position 3(1') of Pyropheophorbide-a Specify Uptake and Retention by Tumor Cells and Are Essential for Effective Photodynamic Therapy” (J Med Chem, 2021).
Active and inactive are the calls of the source. The rule behind the calls is not given here.

Assays:
[1] = Drug uptake in human HN-T1 cells assessed as drug internalization at 1600 nM incubated for 24 hrs in presence of 10% fetal bovine serum measured after 24 hrs chase period by fluorescent microscopy; format: ADME, cell-based; conditions: hnt1, 24 h, 1.6 µM
[2] = Drug uptake in human HN-143 T-EC cells assessed as drug retention at 1600 nM incubated for 24 hrs in presence of 10% fetal bovine by fluorescent microscopy imaging based analysis; format: ADME, cell-based; conditions: 1.6 µM
Summary of the method: (§1)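 Cells incubated 24 h in medium with 10% serum and 1600 nM PS, then chased in PS-free medium for up to 72 h with daily medium changes. Cellular PS was measured daily by fluorescence microscopy; net fluorescence intensity per full image frame was quantified in arbitrary units.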

HN-143 T-EC = assay: Binding affinity to human HN-143 T-EC cell membrane surface measured at 1600 nM incubated for 30 min; format: tissue-based
[3] = Photoreactivation in human TEC21 cells in presence of 10% fetal bovine serum under 665 nm light for 9 mins measured after 24 hrs by immune blot analysis; format: cell-based; conditions: tec-21, 24 h
Summary of the method: (§2)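 TEC-21 cells (p 8) treated 24 h in RPMI + 10% FBS with PS, imaged, chased 48 h in RPMI + 10% FBS, then irradiated 9 min with 665 nm light (6 mW/cm²). Cells were extracted immediately and immunoblotted for STAT3 crosslinking, EGFR and phospho-p38 MAPK.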

[4] = Photoreactivation in human TEC21 cells assessed as STAT3cross-linking in presence of 10% fetal bovine serum under 665 nm light for 9 mins measured after 24 hrs by immune blot analysis; format: cell-based; conditions: tec-21, 0.15 h; summary of the method: as §2
[5] = Drug uptake in human HNT1 cells assessed as drug retention at 1600 nM incubated for 24 hrs in presence of 10% fetal bovine serum measured after 24 hrs chase period by fluorescent microscopy; format: ADME, cell-based; conditions: hnt1, 24 h, 1.6 µM
[6] = Drug uptake in human HN-143 T-EC cells assessed as drug retention at 1600 nM incubated for 24 hrs in presence of 10% fetal bovine serum measured after 72 hrs chase period by fluorescent microscopy imaging based analysis; format: ADME, cell-based; conditions: 1.6 µM; summary of the method: as §1
[7] = Drug uptake in human HN-143-T-EC cells assessed as drug retention in endoplasmic reticulum measured after 72 hrs by fluorescent microscopy; format: ADME, cell-based
[8] = Drug uptake in human HN-143-T-EC cells assessed as drug retention in mitochondria measured after 72 hrs chase period by fluorescent microscopy; format: ADME
[9] = Drug uptake in human FaDu-124 cell membrane assessed as drug internalization at 1600 nM incubated for 30 mins at 37 degC; format: ADME, cell-based; conditions: fadu-124, 0.5 h, 1.6 µM
Summary of the method: (§3)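 FaDu-124 cells, 30 min on ice in serum-free DMEM with 1600 nM PS, then cell-associated fluorescence imaged. For diffusion into cells, cultures were then held 30 min at 37°C in fresh serum-free medium and imaged again.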

FaDu-124 = assay: Binding affinity to human FaDu-124 cell membrane surface measured at 1600 nM incubated for 30 mins at 0 degC; format: tissue-based; summary of the method: as §3
[10] = Drug uptake in human HN-143 T-EC cells assessed as drug retention at 1600 nM incubated for 24 hrs in presence of 10% fetal bovine serum measured after 48 hrs chase period by fluorescent microscopy imaging based analysis; format: ADME, cell-based; conditions: 1.6 µM; summary of the method: as §1
[11] = Drug uptake in tissue cultured human TEC1-2 cells assessed as drug retention at 1600 nM incubated for 24 hrs in presence of 10% fetal bovine serum measured after 48 hrs chase period by fluorescent microscopy; format: ADME, tissue-based; conditions: tec1-2, 24 h, 1.6 µM
[12] = Drug uptake in tissue cultured human TEC1-2 cells assessed as drug retention at 1600 nM incubated for 24 hrs in presence of 10% fetal bovine serum measured after 24 hrs chase period by fluorescent microscopy; format: ADME, tissue-based; conditions: tec1-2, 24 h, 1.6 µM
[13] = Drug uptake in human HN-143 T-EC cells assessed as slow release by measuring drug retention at 1600 nM incubated for 24 hrs in presence of 10% fetal bovine serum measured after 48 hrs chase period by fluorescent microscopy imaging based analysis; format: ADME, cell-based; conditions: 1.6 µM; summary of the method: as §1
[14] = Lipophilicity, logP of the compound; format: physicochemical; conditions: octanol/water
HNT1 = assay: Binding affinity to human HNT1 cell plasma membrane with CFSE-labeled HN-87 T-Fb assessed as drug retention at 1600 nM incubated for 24 hrs in presence of 10% fetal bovine serum measured after 24 hrs chase period by fluorescent microscopy; format: cell membranes
Summary of the method: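 HNT1 cells (p 72) co-cultured on collagen-1 with CFSE-stained HN-87 T-Fb fibroblasts (added to 24 h-old tumor cultures, grown 3–7 days to confluence). Treated 24 h with DMEM + 10% FBS and 1600 nM PS, chased 24 h in DMEM + 10% FBS, then fluorescence imaged under identical conditions.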

TEC1-2 = assay: Binding affinity to human TEC1-2 cell plasma membrane assessed as drug retention at 1600 nM incubated for 24 hrs in presence of 10% fetal bovine serum measured after 48 hrs chase period by fluorescent microscopy; format: cell membranes
[15] = Drug uptake in human HNT1 cells assessed as drug retention at 1600 nM incubated for 24 hrs in presence of 10% fetal bovine serum measured after 48 hrs chase period by fluorescent microscopy; format: ADME, cell-based; conditions: hnt1, 48 h, 1.6 µM
[16] = Drug uptake in human HNT1 cells with CFSE-labeled HN-101 T-Fb assessed as drug retention at 1600 nM incubated for 24 hrs in presence of 10% fetal bovine serum measured after 24 hrs chase period by fluorescent microscopy; format: ADME, cell-based; conditions: hnt1, 24 h, 1.6 µM
Summary of the method: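 Co-cultures of HNT1 cells (p 103) with CFSE-labeled HN-101 T-Fb on collagen-1 matrix; 24 h in DMEM + 10% FBS with 1600 nM PS, then 24 h chase in PS-free medium; cell-associated fluorescence imaged by microscopy.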

[17] = Drug uptake in human HN-90 T-EC cells assessed as drug retention at 1600 nM incubated for 24 hrs in presence of 10% fetal bovine serum measured after 72 hrs chase period by fluorescent microscopy imaging based analysis; format: ADME, cell-based; conditions: 1.6 µM; summary of the method: as §1
[18] = Drug uptake in human HN-77 T-EC cells assessed as drug retention at 1600 nM incubated for 24 hrs in presence of 10% fetal bovine serum measured after 48 hrs chase period by fluorescent microscopy; format: ADME, cell-based; conditions: 1.6 µM
Summary of the method: (§4)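 Confluent cultures (e.g. HN-77 T-EC, p 13) incubated 24 h in RPMI + 10% FBS with 1600 nM PS, then 48 h chase in RPMI + 10% FBS. Fluorescence images recorded and net fluorescence intensity quantified.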

[19] = Drug uptake in human TEC-1 cells assessed as drug retention at 1600 nM incubated for 24 hrs in presence of 10% fetal bovine serum measured after 48 hrs chase period by fluorescent microscopy; format: ADME, cell-based; conditions: tec-1, 48 h, 1.6 µM; summary of the method: as §4
[20] = Drug uptake in human TEC-21 cells assessed as drug retention at 1600 nM incubated for 24 hrs in presence of 10% fetal bovine serum measured after72 hrs chase period by fluorescent microscopy imaging based analysis; format: ADME, cell-based; conditions: tec-21, 72 h, 1.6 µM; summary of the method: as §1
[21] = Drug uptake in human FaDu-124 cells assessed as drug retention at 1600 nM incubated for 24 hrs in presence of 10% fetal bovine serum measured after 48 hrs chase period by fluorescent microscopy; format: ADME, cell-based; conditions: fadu-124, 48 h, 1.6 µM
[22] = Drug uptake in human HN-T1 cells assessed as drug retention at 1600 nM incubated for 24 hrs in presence of 10% fetal bovine serum measured after 72 hrs chase period by fluorescent microscopy imaging based analysis; format: ADME, cell-based; conditions: hnt1, 72 h, 1.6 µM; summary of the method: as §1
[23] = Drug uptake in human HN-142 T-EC cells assessed as drug retention at 1600 nM incubated for 24 hrs in presence of 10% fetal bovine serum measured after 48 hrs chase period by fluorescent microscopy; format: ADME, cell-based; conditions: 1.6 µM; summary of the method: as §4
[24] = Drug uptake in human FaDu clone 49 cells assessed as drug retention at 1600 nM incubated for 24 hrs in presence of 10% fetal bovine serum measured after 72 hrs chase period by fluorescent microscopy imaging based analysis; format: ADME, cell-based; conditions: fadu clone 49, 72 h, 1.6 µM; summary of the method: as §1
[25] = Drug uptake in human L237 cells assessed as drug retention at 1600 nM incubated for 24 hrs in presence of 10% fetal bovine serum measured after 48 hrs chase period by fluorescent microscopy; format: ADME, cell-based; conditions: l237, 48 h, 1.6 µM; summary of the method: as §4

SMILES: CCCCc1c(C)c2cc3nc(c4c5[nH]c(cc6nc(cc1[nH]2)C(C)=C6CC)c(C)c5C(=O)C4)[C@@H](CCC(=O)OC)C3C (stereo partly specified)
- Drug uptake [1]: Active

SMILES: CCCCc1c(C)c2cc3nc(c4c5[nH]c(cc6nc(cc1[nH]2)C(C)=C6CC)c(C)c5C(=O)C4)[C@@H](CCC(=O)O)C3C (stereo partly specified)
- Drug uptake [1]: Active

SMILES: CCCCC(C)OCc1c(C)c2cc3nc(c4c5[nH]c(cc6nc(cc1[nH]2)C(C)=C6CC)c(C)c5C(=O)C4)[C@@H](CCC(=O)O)C3C (stereo partly specified)
- Drug uptake [2]: Active
- Activity (HN-143 T-EC): Active
- Drug metabolism [3]: Metabolite_Detected
- Activity [4]: 0.2%
- Drug uptake [5]: Active
- Drug uptake [6]: Active

SMILES: CCCCCCOC(CCC)c1c(C)c2cc3nc(c4c5[nH]c(cc6nc(cc1[nH]2)C(C)=C6CC)c(C)c5C(=O)C4)[C@@H](CCC(=O)OC)C3C (stereo partly specified)
- Drug uptake [7]: Active
- Drug uptake [6]: Active
- Drug uptake [8]: Active

SMILES: CCCCCCOC(C)c1c(C)c2cc3nc(c4c5[nH]c(cc6nc(cc1[nH]2)C(C)=C6CC)c(C)c5C(=O)C4)[C@@H](CCC(=O)OC)C3C (stereo partly specified)
- Drug uptake [7]: Active
- Drug uptake [9]: Active
- Drug uptake [6]: Active
- Drug uptake [8]: Active
- Activity (FaDu-124): Active

SMILES: CCCCOC(CCC)c1c(C)c2cc3nc(c4c5[nH]c(cc6nc(cc1[nH]2)C(C)=C6CC)c(C)c5C(=O)C4)[C@@H](CCC(=O)OC)C3C (stereo partly specified)
- Drug uptake [7]: Active
- Drug uptake [6]: Active
- Drug uptake [8]: Active

SMILES: CCCCOC(CCC)c1c(C)c2cc3nc(c4c5[nH]c(cc6nc(cc1[nH]2)C(C)=C6CC)c(C)c5C(=O)C4)[C@@H](CCC(=O)O)C3C (stereo partly specified)
- Drug uptake [2]: Active
- Drug metabolism [3]: Metabolite_Detected
- Activity [4]: 3.1%
- Drug uptake [10]: Active
- Drug uptake [7]: Active
- Drug uptake [11]: Active
- Drug uptake [12]: Active
- Drug uptake [6]: Active
- Drug uptake [8]: Active
- Drug uptake [13]: Active
- logP [14]: 6.56

SMILES: CCCCCCOCc1c(C)c2cc3nc(c4c5[nH]c(cc6nc(cc1[nH]2)C(C)=C6CC)c(C)c5C(=O)C4)[C@@H](CCC(=O)OC)C3C (stereo partly specified)
- Activity (HNT1): inactive
- Activity (TEC1-2): inactive

SMILES: CCCCCCOC(C)c1c(C)c2cc3nc(c4c5[nH]c(cc6nc(cc1[nH]2)C(C)=C6CC)c(C)c5C(=O)C4)[C@@H](CCC(=O)O)C3C (stereo partly specified)
- Drug uptake [15]: Not Active
- Drug uptake [16]: Active
- Drug uptake [2]: Active
- Activity [4]: 0.4%
- Drug uptake [5]: Not Active
- Drug uptake [17]: Active
- Drug uptake [18]: Not Active
- Drug uptake [19]: Not Active
- Drug uptake [9]: Active
- Drug uptake [20]: Active
- Drug uptake [21]: Not Active
- Drug uptake [22]: Active
- Drug uptake [23]: Not Active
- Drug uptake [6]: Active
- Drug uptake [24]: Active
- Drug uptake [8]: Active
- Activity (FaDu-124): Active
- logP [14]: 6.01
- Drug uptake [25]: Not Active
